Measurements as given in ChEMBL document CHEMBL1155231, “Fluoro-pegylated chalcones as positron emission tomography probes for in vivo imaging of beta-amyloid plaques in Alzheimer's disease” (J Med Chem, 2009).
Each block holds one molecule with its values, some of them ahead of it. The source made the active and inactive calls. No cut-off for these calls is given here.

Columns and labels:
[1] = Displacement of [125I]DMIC from amyloid beta (1 to 42) peptide
Summary of the method: (§1)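 Aβ(1-42) aggregated at 0.25 mg/mL in 10 mM sodium phosphate, 1 mM EDTA, pH 7.4, 37 °C for 42 h with gentle constant shaking. Competition against [125I]DMIC. Bound and free separated by GF/B filtration, filter radioactivity read by γ counter. IC50 from displacement curves of three independent experiments, Ki by Cheng-Prusoff.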

[2] = Binding affinity to amyloid beta (1 to 42) peptide; summary of the method: as §1
[3] = tested on: Blood; experiment: Biodistribution in normal ddY mouse blood at 3.7 MBq, iv after 2 mins; assay type: ADME, organism-based; conditions: in vivo
Summary of the method: (§2)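 Tracer (3.7 MBq) in 100 μL saline with 10% EtOH and 1 mg/mL ascorbic acid, injected into tail vein of 5-week-old ddY mice (22-25 g). Groups of five killed at each time; organs removed, weighed, radioactivity γ-counted and expressed as % injected dose per gram, mean ± SD of 4-5 mice.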

[4] = tested on: Blood; experiment: Biodistribution in normal ddY mouse blood at 3.7 MBq, iv after 10 mins; assay type: ADME, organism-based; conditions: in vivo; summary of the method: as §2
[5] = tested on: Blood; experiment: Biodistribution in normal ddY mouse blood at 3.7 MBq, iv after 30 mins; assay type: ADME, organism-based; conditions: in vivo, 0.5 h; summary of the method: as §2
[6] = tested on: Blood; experiment: Biodistribution in normal ddY mouse blood at 3.7 MBq, iv after 60 mins; assay type: ADME, organism-based; conditions: in vivo, 1 h; summary of the method: as §2
[7] = tested on: Brain; experiment: Biodistribution in normal ddY mouse brain at 3.7 MBq, iv after 2 mins; assay type: ADME, organism-based; conditions: in vivo; summary of the method: as §2
[8] = tested on: Brain; experiment: Biodistribution in normal ddY mouse brain at 3.7 MBq, iv after 10 mins; assay type: ADME, organism-based; conditions: in vivo; summary of the method: as §2
[9] = tested on: Brain; experiment: Biodistribution in normal ddY mouse brain at 3.7 MBq, iv after 30 mins; assay type: ADME, organism-based; conditions: in vivo, 0.5 h; summary of the method: as §2
[10] = tested on: Brain; experiment: Biodistribution in normal ddY mouse brain at 3.7 MBq, iv after 60 mins; assay type: ADME, organism-based; conditions: in vivo, 1 h; summary of the method: as §2
[11] = tested on: Bone; experiment: Biodistribution in normal ddY mouse bone at 3.7 MBq, iv after 2 mins; assay type: ADME, organism-based, Bone element; conditions: in vivo; summary of the method: as §2
[12] = tested on: Bone; experiment: Biodistribution in normal ddY mouse bone at 3.7 MBq, iv after 10 mins; assay type: ADME, organism-based, Bone element; conditions: in vivo; summary of the method: as §2
[13] = tested on: Bone; experiment: Biodistribution in normal ddY mouse bone at 3.7 MBq, iv after 30 mins; assay type: ADME, organism-based, Bone element; conditions: in vivo, 0.5 h; summary of the method: as §2
[14] = tested on: Bone; experiment: Biodistribution in normal ddY mouse bone at 3.7 MBq, iv after 60 mins; assay type: ADME, organism-based, Bone element; conditions: in vivo, 1 h; summary of the method: as §2
[15] = tested on: Amyloid-beta precursor protein (Homo sapiens), P05067 [K670N,M671L]; experiment: Binding affinity to human recombinant APP695 K670N and M671L Swedish double mutant plaques expressed in Tg2576 mouse brain at 100 uM after 10 mins by amyloid beta-protein immunohistostaining
Summary of the method: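 Female Tg2576 and age-matched wild-type mice, 20 months old; brains frozen on dry ice, cut into 10 μm serial sections. Slides incubated 10 min with 100 μM compound in 50% EtOH, washed twice 3 min in 50% EtOH, fluorescence read with excitation 450-490 nm and 520 nm long-pass. Adjacent sections immunostained for Aβ with DAB.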

[16] = target: Amyloid-beta precursor protein (Homo sapiens) (UniProt P05067); experiment: Binding affinity to beta amyloid plaques in human Alzheimer's disease patient brain at 54 uCi/200 uL by autoradiography; conditions: tested as the 18F-labelled form

Ki [1]: 471 nM
SMILES: CNc1ccc(/C=C/C(=O)c2ccc(OCCOCCOCCF)cc2)cc1

Ki [1]: 49.8 nM
SMILES: CN(C)c1ccc(/C=C/C(=O)c2ccc(F)cc2)cc1

Ki [2]: 6.7 nM
SMILES: CNc1ccc(/C=C/c2ccc(OCCOCCOCC[18F])cc2)cc1 [FLORBETABEN F18]

Drug uptake [3]: 2.09 % ID/g
Drug uptake [4]: 1.94 % ID/g
Drug uptake [5]: 2.35 % ID/g
Drug uptake [6]: 1.87 % ID/g
Drug uptake [7]: 3.48 % ID/g
Drug uptake [8]: 1.52 % ID/g
Drug uptake [9]: 1.08 % ID/g
Drug uptake [10]: 1.07 % ID/g
Drug uptake [11]: 1.8 % ID/g
Drug uptake [12]: 1.76 % ID/g
Drug uptake [13]: 2.98 % ID/g
Drug uptake [14]: 3.58 % ID/g
SMILES: CN(C)c1ccc(/C=C/C(=O)c2ccc(OCCOCCOCC[18F])cc2)cc1

Drug uptake [3]: 3.48 % ID/g
Drug uptake [4]: 2.28 % ID/g
Drug uptake [5]: 2.54 % ID/g
Drug uptake [6]: 1.44 % ID/g
Drug uptake [7]: 4.73 % ID/g
Drug uptake [8]: 2.23 % ID/g
Drug uptake [9]: 1.14 % ID/g
Drug uptake [10]: 1 % ID/g
SMILES: CN([11CH3])c1ccc(/C=C/C(=O)c2ccc(OCCOCCF)cc2)cc1

Drug uptake [3]: 2.44 % ID/g
Drug uptake [4]: 1.52 % ID/g
Drug uptake [5]: 1.01 % ID/g
Drug uptake [6]: 0.68 % ID/g
Drug uptake [7]: 4.31 % ID/g
Drug uptake [8]: 1.38 % ID/g
Drug uptake [9]: 0.64 % ID/g
Drug uptake [10]: 0.35 % ID/g
SMILES: CN([11CH3])c1ccc(/C=C/C(=O)c2ccc(OCCOCCOCCF)cc2)cc1

Ki [1]: 1050 nM
SMILES: Nc1ccc(/C=C/C(=O)c2ccc(OCCOCCF)cc2)cc1

Ki [1]: 663 nM
SMILES: Nc1ccc(/C=C/C(=O)c2ccc(F)cc2)cc1

Drug uptake [3]: 3.65 % ID/g
Drug uptake [4]: 2.73 % ID/g
Drug uptake [5]: 2.12 % ID/g
Drug uptake [6]: 2.22 % ID/g
Drug uptake [7]: 6.01 % ID/g
Drug uptake [8]: 3.24 % ID/g
Drug uptake [9]: 2.57 % ID/g
Drug uptake [10]: 2.26 % ID/g
SMILES: CN([11CH3])c1ccc(/C=C/C(=O)c2ccc(OCCF)cc2)cc1

Ki [1]: 790 nM
SMILES: Nc1ccc(/C=C/C(=O)c2ccc(OCCOCCOCCF)cc2)cc1

Ki [1]: 216 nM
SMILES: CNc1ccc(/C=C/C(=O)c2ccc(OCCOCCF)cc2)cc1

Ki [1]: 20 nM
SMILES: CN(C)c1ccc(/C=C/C(=O)c2ccc(OCCOCCF)cc2)cc1

Drug uptake [3]: 2.61 % ID/g
Drug uptake [4]: 1.6 % ID/g
Drug uptake [5]: 0.39 % ID/g
Drug uptake [6]: 1.4 % ID/g
Drug uptake [7]: 3.68 % ID/g
Drug uptake [8]: 1.53 % ID/g
Drug uptake [9]: 1.04 % ID/g
Drug uptake [10]: 1.04 % ID/g
SMILES: CN([11CH3])c1ccc(/C=C/C(=O)c2ccc(F)cc2)cc1

Ki [1]: 13.1 nM
SMILES: CN(C)c1ccc(/C=C/C(=O)c2ccc(I)cc2)cc1

Ki [1]: 197 nM
SMILES: CNc1ccc(/C=C/C(=O)c2ccc(OCCF)cc2)cc1

Ki [1]: 679 nM
SMILES: Nc1ccc(/C=C/C(=O)c2ccc(OCCF)cc2)cc1

Ki [1]: 28 nM
SMILES: CN(C)c1ccc(-c2cn3cc(I)ccc3n2)cc1

Ki [1]: 45.7 nM
SMILES: CN(C)c1ccc(/C=C/C(=O)c2ccc(OCCF)cc2)cc1

Ki [1]: 38.9 nM
Activity [15]: Active
Activity [16]: Active
SMILES: CN(C)c1ccc(/C=C/C(=O)c2ccc(OCCOCCOCCF)cc2)cc1

Ki [1]: 234 nM
SMILES: CNc1ccc(/C=C/C(=O)c2ccc(F)cc2)cc1
